PfHsp90 set2: reduces growth (ATP signal) of yeast expressing P. falciparum Hsp90; hit rate 0.32% among 310,000; inhibition, % at 9.4 µM; AID 504621; S. cerevisiae expressing PfHsp90, BacTiter-Glo ATP, 48 h; yeast lacking PDR1 and PDR3 efflux regulators;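 active = every replicate shows inhibition above about 80%, whatever the replicate mean, limit read from the data; inconclusive = mean inhibition reaches the set limit but some replicate falls short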;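 note: 0% = DMSO neutral controls and 100% = 20 µM radicicol positive controls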
PvdQ inh: blocks Pseudomonas aeruginosa PvdQ acylase activity. hit rate 0.063% among 340,000. AID 488965. purified PvdQ acylase, fluorescence plate reader. inhibition, % at 10 µM; in the data active = inhibition above about 30%, passing the limit was not always enough; inconclusive = no clear call, values can overlap the other calls;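 note: 0% = vehicle neutral wells and 100% = reference inhibitor wells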
T cruzi repl: T. cruzi replication inhibition | hit rate 1.4% among 300,000 | T. cruzi beta-gal in NIH3T3, luminescence, 90 h | inhibition, % (no concentration beside the values);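 active = mean inhibition across valid replicates above about 55%, limit read from the data; inconclusive = mean below that limit but half or more replicates reach it; inactive = mean below it, under half of replicates reach it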;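 note: signal also drops with host cell toxicity which is not excluded here; 0% = plate median of DMSO wells and 100% = zero luminescence signal; higher percent means less beta-gal luminescence so fewer parasites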
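Assay system: NIH/3T3 fibroblasts plus reporter T. cruzi. Amount: NIH/3T3 cells, 5,000 per well. Buffer or medium: DMEM, 2% fetal bovine serum. Doses: compound pinned at 50 nL/well, DMSO. Schedule: ≥90 h infection period, 3 h prior cell attachment. Signal: luminescent β-galactosidase signal after 60 min lysis. Read-out: parasite load inhibition, %.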
Glyco luc inh: N-linked glycosylation inhibition | D54 ERlucT glycosylation luciferase reporter, 24 h; percent of 100 nM tunicamycin response | reporter increase, % at 12.5 µM | hit rate 0.23% among 360,000;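 active = mean luciferase reporter signal, scaled so untreated is 0 and the glycosylation-blocking control 100, at or above a set limit in every replicate; inconclusive = mean reaches the limit but not every replicate does; inactive = mean below the limit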;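 note: luciferase carries N-glycosylation sites so blocking glycosylation raises the light; 0% = median of neutral control wells and 100% = median of 100 nM tunicamycin wells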
HSF1 activator: increases HSF-1 driven luciferase reporter signal; NIH3T3-HGL HSF-1 luciferase reporter, MG132, 8 h; 100% = twice DMSO control signal; activation, % at 9 µM; hit rate 1.7% among 300,000;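 active = mean replicate activation of at least 50% with a set share of replicates each reaching 50%; inconclusive = only one of those two conditions met; inactive = mean below 50% and too few replicates reaching it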;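 note: 0% = median of the neutral control wells and 100% = twice that signal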
CaV13 FRET inh: Disruptors of the CACNA1D IQ motif to Ca2+-dependent inactivation inhibitor domain association, primary screening, Förster resonance energy transfer in intact living …. HEK cells, CFP/YFP FRET ICDI-IQ, plate reader, 10 min; percent FRET-ratio fall versus neutral wells. inhibition, % at 12.3 µM. hit rate 0.098% among 340,000. AID 743397;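 active = mean replicate inhibition of at least 30% and at least 1% of replicates passing that level; inconclusive = only one of the two criteria is met; inactive = neither criterion is met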;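 note: 0% = median of the neutral control wells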
* = called active by the depositor; ? = inconclusive; / = not tested or not shown; + = active, no number. Rows were chosen to be rich in hits. Some 3% of all compounds tested hit in one or more screens of this group.

SMILES | PfHsp90 set2 | PvdQ inh | T cruzi repl | Glyco luc inh | HSF1 activator | CaV13 FRET inh
CC(C)N1CCCC(C)(C(=O)Nc2nc3ccccc3n2C)C1 (stereo not given) | / | / | / | 1 | / | -7
CC(C)N1C(=O)/C(=C\c2nc3ccccc3c(=O)[nH]2)c2ccccc21 | 98* | -4 | / | 16 | / | 0
O=C(N/N=C/C(Br)=C\c1ccccc1)c1n[nH]c2c1CCC2 | / | -2 | -4 | 18 | 211* | -8
Cc1cc(C)cc(-n2c3nc4ccccc4nc3c3c(=O)n(Cc4ccco4)cnc32)c1 | -15 | -8 | -10 | 4 | 119* | /
CC(C)c1ccc(/C=N/NC(=O)c2cccc(Cl)c2)cc1 | 12 | 3 | 9 | 21 | 55* | -6
O=C(C1CCN(Cc2ccc(OCc3ccccc3)cc2)CC1)N1CCCC1 | 36 | -10 | -4 | -5 | 14 | -5
Cc1ccc2oc(=O)n(CCCOc3ccccc3)c2c1 | / | 1 | 1 | 1 | 59* | -5
Fc1ccc(C2=NN(c3ccccc3)C(c3ccco3)C2)cc1 (stereo not given) | -3 | -10 | 3 | 0 | -1 | -7
COc1ccc2nc(NC(=O)CSc3cn[nH]n3)sc2c1 | -18 | -43 | 20 | -5 | 49 | -4
CCc1nc2c(oc3ccccc32)c(=O)[nH]1 | -15 | -6 | -10 | 1 | 22 | /
[O-]/[N+](=C/c1ccco1)c1ccccc1 | -17 | 2 | -6 | 1 | 2 | -13
COc1ccc(C2c3ccc(O)cc3Oc3ncn4nc(-c5ccccn5)nc4c32)cc1 (stereo not given) | 2 | 10 | 18 | 2 | -16 | 54*
O=[N+]([O-])c1ccc(/C=C/C2=NN(c3ccccc3)C(c3ccco3)C2)o1 (stereo not given) | 5 | -8 | 61* | -2 | 6 | -11
O=C(CSc1cccc[n+]1[O-])N1CCCCCC1 | 5 | -3 | 2 | 0 | -8 | 6
O=C(NC1CCCC1)c1cccc(Cl)c1 | 9 | 70* | -8 | 1 | -1 | -4
Cc1onc(-c2ccccc2)c1C(=O)NN=Cc1cc(Cl)cc(Cl)c1O | / | / | / | / | / | -16
Cc1ccc(O)c(NC(=O)c2cc(C)no2)c1 | -1 | -12 | -6 | 0 | 100* | -19
Cc1ccc(Nc2nc(-c3cccnc3)cs2)cc1C | -52 | -6 | 47 | -9 | 38 | -19
CC(C)CC(NS(=O)(=O)c1ccc2c(c1)oc(=O)n2C)C(=O)NC1CCCc2ccccc21 (stereo not given) | -22 | 13 | -4 | 1 | 62* | -7
Cc1ccc(S(=O)(=O)N2CCCCC2)cc1NC(=O)COC(=O)c1ccc(=O)[nH]c1 | -5 | -9 | / | 1 | / | -5
CS(=O)(=O)c1cccc(OCCCN2CCC(C(O)(c3ccccc3)c3ccccc3)CC2)c1 | / | / | / | / | / | -7
O=C(C(=O)N1CCN(S(=O)(=O)c2ccc(C(F)(F)F)cc2)CC1)c1cccc(C(F)(F)F)c1 | / | / | / | / | / | -9
Cc1ccc(-n2nc3c(=O)n(C(C)C(=O)NCc4ccccc4Cl)nc(C)c3c2C)cc1 (stereo not given) | -2 | 2 | 27 | -4 | 69* | -2
Cc1cc(Cl)ccc1OCCCC(=O)NO | -8 | -57 | 24 | 81* | -13 | -6
CN(C)/C=C1/N=C(c2ccccc2)OC1=O | -4 | 4 | 2 | 2 | 13 | 0
CCOc1cc(C)c(Cl)cc1S(=O)(=O)n1ccnc1 | -5 | 12 | 72* | 2 | -9 | -1
COc1ccccc1N=CC=C1OC(C)(C)C(C)(C)O1 | -18 | 1 | 59* | 10 | 15 | -5
Cc1cc(C)c(S(=O)(=O)c2cccc(Cl)c2)c(Cl)n1 | 2 | 8 | -1 | -2 | -8 | -4
NNC(=O)CNC(c1ccccc1)c1cc(Br)ccc1N (stereo not given) | 0 | -1 | 2 | -2 | 7 | -5
O=C(CCl)Nc1cccn2ncnc12 | 26 | -1 | -3 | 0 | -6 | -6

Bioassay records from PubChem BioAssay.
